# Activity calls are given as the source filed them. No rule for the calls is given here.
# Target: T1, G-protein coupled receptor 55 (Homo sapiens, UniProt Q9Y2T6)
# Experiment: Antagonist activity at human GPR55 transfected in CHO cells assessed as inhibition of LPI-induced beta-arrestin recruitment incubated 60 mins prior to LPI addition by beta-arrestin translocation assay
# Assay type: cell-based
# Settings: not given
# Summary of the method: (§1)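 CHO cells stably expressing human GPR55 were seeded at 20,000 cells/well for 24 h at 37°C. Compound in PBS/10% DMSO/0.1% BSA was added 60 min before 1 µM LPI. Galacton-Star/Emerald-II/lysis buffer (pH 8) was applied for 60 min at RT, with luminescence read-out. Screening was at 10 µM (% inhibition). IC50 was measured where inhibition exceeded 60%. Three independent experiments in duplicate.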
# T1 sequence (Q9Y2T6 whole entry): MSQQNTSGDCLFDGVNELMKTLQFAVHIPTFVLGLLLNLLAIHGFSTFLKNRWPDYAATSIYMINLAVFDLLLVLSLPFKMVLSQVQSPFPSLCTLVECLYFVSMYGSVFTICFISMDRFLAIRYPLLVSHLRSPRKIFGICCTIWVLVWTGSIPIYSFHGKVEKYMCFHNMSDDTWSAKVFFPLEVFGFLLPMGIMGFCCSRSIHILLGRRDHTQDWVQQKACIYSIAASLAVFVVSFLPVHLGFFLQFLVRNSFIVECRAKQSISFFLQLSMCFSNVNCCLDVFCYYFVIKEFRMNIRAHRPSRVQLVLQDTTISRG
row,SMILES,IC50
1,Cc1cc(O)c2cc(Cc3ccccc3C)c(=O)oc2c1,> 10 µM
2,COc1c(C)c(C)c2oc(=O)c(Cc3ccc(F)cc3)cc2c1C,13.5 µM
3,COc1ccc2cc(Cc3ccccc3)c(=O)oc2c1,10 µM
4,CCCCCc1cc(O)c2cc(Cc3ccccc3C)c(=O)oc2c1,> 10 µM
5,COc1ccccc1Cc1cc2c(C)ccc(C)c2oc1=O,7.14 µM
6,CCCCCc1cc(O)c2cc(Cc3ccccc3O)c(=O)oc2c1,> 10 µM
7,Cc1cc2c(ccc3ccccc32)oc1=O,> 10 µM
8,COc1cccc(Cc2cc3c(OC)cc(Br)cc3oc2=O)c1,3.99 µM
9,CCCCCc1cc(OC)c2cc(Cc3cc(C)c(OC)c(C)c3)c(=O)oc2c1,> 10 µM
10,COc1cccc(Cc2cc3c(OC)cc(CO)cc3oc2=O)c1,> 10 µM
11,CCCCCCC(C)(C)c1cc(OC)c2cc(Cc3ccccc3OC)c(=O)oc2c1,> 10 µM
12,CCCCCc1cc(O)c2cc(Cc3ccccc3Cl)c(=O)oc2c1,> 10 µM
13,COc1cccc(Cc2cc3c(OC)cc(CBr)cc3oc2=O)c1,> 10 µM
14,O=c1oc2ccccc2cc1Cc1ccccc1,> 10 µM
15,Cc1c(O)c(C)c2cc(Cc3ccccc3)c(=O)oc2c1C,9.32 µM
16,COc1cccc2cc(Cc3ccccc3)c(=O)oc12,> 10 µM
17,COc1ccc2cc(C)c(=O)oc2c1,> 10 µM
18,Cc1cc2cc(I)ccc2oc1=O,> 10 µM
19,CCCCCc1cc(OC)c2cc(Cc3cccc(Cl)c3)c(=O)oc2c1,> 10 µM
20,O=c1oc2cccc(O)c2cc1Cc1ccccc1,> 10 µM
21,CCCCCc1cc(O)c2cc(Cc3cccc(Cl)c3)c(=O)oc2c1,> 10 µM
22,Cc1ccccc1Cc1cc2c(C)c(O)c(C)c(C)c2oc1=O,5.16 µM
23,O=c1oc2ccc(I)cc2cc1Cc1ccccc1,> 10 µM

# Target: T2, N-arachidonyl glycine receptor (Homo sapiens) (UniProt Q14330)
# T2 sequence (whole entry): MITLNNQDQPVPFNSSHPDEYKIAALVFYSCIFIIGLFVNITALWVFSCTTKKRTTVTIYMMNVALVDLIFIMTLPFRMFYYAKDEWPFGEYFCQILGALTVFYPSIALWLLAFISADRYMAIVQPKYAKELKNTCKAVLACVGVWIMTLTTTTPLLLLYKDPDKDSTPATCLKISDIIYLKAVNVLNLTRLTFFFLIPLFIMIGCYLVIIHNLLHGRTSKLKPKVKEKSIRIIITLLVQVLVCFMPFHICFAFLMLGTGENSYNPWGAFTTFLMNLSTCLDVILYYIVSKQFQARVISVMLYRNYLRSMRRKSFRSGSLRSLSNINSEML
# Experiment: Antagonist activity at human GPR18 transfected in CHO cells assessed as delta9-THC-induced beta-arrestin recruitment at 10 uM incubated 60 mins prior to delta9-THC addition by beta-arrestin translocation assay
# Assay type: cell-based
# Set-up: scale not given: the % may be the effect or the level left
# Settings: not given
# Summary of the method: (§2)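 CHO cells stably expressing human GPR18 were seeded at 20,000 cells/well for 24 h at 37°C. Compound in PBS/10% DMSO/0.1% BSA was added 60 min before the GPR18 agonist 3 at 10 µM. The supplier's detection reagent was used, and luminescence was read after 60 min at RT. Screening was at 10 µM (% inhibition); IC50 from concentration-inhibition curves. Three independent experiments in duplicate.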
row,SMILES,Activity
1,COc1c(C)c(C)c2oc(=O)c(Cc3ccc(F)cc3)cc2c1C,32%
2,CCCCCc1cc(O)c2cc(Cc3ccccc3C)c(=O)oc2c1,10%
3,COc1ccccc1Cc1cc2c(C)ccc(C)c2oc1=O,0%
4,COc1cccc(Cc2cc3c(OC)cc(Br)cc3oc2=O)c1,31%
5,CCCCCCC(C)(C)c1cc(OC)c2cc(Cc3ccccc3OC)c(=O)oc2c1,26%
6,CCCCCc1cc(O)c2cc(Cc3ccccc3Cl)c(=O)oc2c1,0%
7,Cc1c(O)c(C)c2cc(Cc3ccccc3)c(=O)oc2c1C,16%
8,Cc1ccccc1Cc1cc2c(C)c(O)c(C)c(C)c2oc1=O,38%

# Target: T1, G-protein coupled receptor 55
# Experiment: Antagonist activity at human GPR55 transfected in CHO cells assessed as inhibition of LPI-induced beta-arrestin recruitment at 10 uM incubated 60 mins prior to LPI addition by beta-arrestin translocation assay
# Assay type: cell-based
# Set-up: scale not given: the % may be the effect or the level left
# Settings: not given
# Summary of the method: as §1
row,SMILES,Activity
1,Cc1cc(O)c2cc(Cc3ccccc3C)c(=O)oc2c1,45%
2,COc1ccc2cc(Cc3ccccc3)c(=O)oc2c1,53%
3,CCCCCc1cc(O)c2cc(Cc3ccccc3C)c(=O)oc2c1,19%
4,CCCCCc1cc(O)c2cc(Cc3ccccc3O)c(=O)oc2c1,37%
5,Cc1cc2c(ccc3ccccc32)oc1=O,28%
6,CCCCCc1cc(OC)c2cc(Cc3cc(C)c(OC)c(C)c3)c(=O)oc2c1,44%
7,COc1cccc(Cc2cc3c(OC)cc(CO)cc3oc2=O)c1,13%
8,CCCCCCC(C)(C)c1cc(OC)c2cc(Cc3ccccc3OC)c(=O)oc2c1,25%
9,CCCCCc1cc(O)c2cc(Cc3ccccc3Cl)c(=O)oc2c1,0%
10,COc1cccc(Cc2cc3c(OC)cc(CBr)cc3oc2=O)c1,18%
11,O=c1oc2ccccc2cc1Cc1ccccc1,28%
12,COc1cccc2cc(Cc3ccccc3)c(=O)oc12,5%
13,COc1ccc2cc(C)c(=O)oc2c1,25%
14,Cc1cc2cc(I)ccc2oc1=O,40%
15,CCCCCc1cc(OC)c2cc(Cc3cccc(Cl)c3)c(=O)oc2c1,36%
16,O=c1oc2cccc(O)c2cc1Cc1ccccc1,6%
17,CCCCCc1cc(O)c2cc(Cc3cccc(Cl)c3)c(=O)oc2c1,30%
18,O=c1oc2ccc(I)cc2cc1Cc1ccccc1,46%

# Target: T1, G-protein coupled receptor 55
# Experiment: Agonist activity at human GPR55 transfected in CHO cells at 10 uM after 90 mins by beta-arrestin translocation assay
# Assay type: cell-based
# Settings: not given
# Summary of the method: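 CHO cells stably expressing human GPR55 (β-galactosidase fragment complementation) were seeded at 20,000 cells/well in Opti-MEM with 2% FCS for 24 h at 37°C. Compound was diluted in PBS with 10% DMSO and 0.1% BSA, screened at 10 µM and incubated 90 min at 37°C. Galacton-Star/Emerald-II/lysis buffer (1:5:19) was added for 60 min at RT, then luminescence was read. Response is relative to 1 µM LPI (100%).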
row,SMILES,Activity
1,Cc1cc(O)c2cc(Cc3ccccc3C)c(=O)oc2c1,inactive
2,COc1c(C)c(C)c2oc(=O)c(Cc3ccc(F)cc3)cc2c1C,inactive
3,COc1ccc2cc(Cc3ccccc3)c(=O)oc2c1,inactive
4,CCCCCc1cc(O)c2cc(Cc3ccccc3C)c(=O)oc2c1,inactive
5,COc1ccccc1Cc1cc2c(C)ccc(C)c2oc1=O,inactive
6,CCCCCc1cc(O)c2cc(Cc3ccccc3O)c(=O)oc2c1,inactive
7,Cc1cc2c(ccc3ccccc32)oc1=O,inactive
8,COc1cccc(Cc2cc3c(OC)cc(Br)cc3oc2=O)c1,inactive
9,CCCCCc1cc(OC)c2cc(Cc3cc(C)c(OC)c(C)c3)c(=O)oc2c1,inactive
10,COc1cccc(Cc2cc3c(OC)cc(CO)cc3oc2=O)c1,inactive
11,CCCCCCC(C)(C)c1cc(OC)c2cc(Cc3ccccc3OC)c(=O)oc2c1,inactive
12,CCCCCc1cc(O)c2cc(Cc3ccccc3Cl)c(=O)oc2c1,inactive
13,COc1cccc(Cc2cc3c(OC)cc(CBr)cc3oc2=O)c1,inactive
14,O=c1oc2ccccc2cc1Cc1ccccc1,inactive
15,Cc1c(O)c(C)c2cc(Cc3ccccc3)c(=O)oc2c1C,inactive
16,COc1cccc2cc(Cc3ccccc3)c(=O)oc12,inactive
17,COc1ccc2cc(C)c(=O)oc2c1,inactive
18,Cc1cc2cc(I)ccc2oc1=O,inactive
19,CCCCCc1cc(OC)c2cc(Cc3cccc(Cl)c3)c(=O)oc2c1,inactive
20,O=c1oc2cccc(O)c2cc1Cc1ccccc1,inactive
21,CCCCCc1cc(O)c2cc(Cc3cccc(Cl)c3)c(=O)oc2c1,inactive
22,Cc1ccccc1Cc1cc2c(C)c(O)c(C)c(C)c2oc1=O,inactive
23,O=c1oc2ccc(I)cc2cc1Cc1ccccc1,inactive

# Target: T3, Cannabinoid receptor 1 (Homo sapiens, UniProt P21554)
# T3 sequence (P21554 whole entry): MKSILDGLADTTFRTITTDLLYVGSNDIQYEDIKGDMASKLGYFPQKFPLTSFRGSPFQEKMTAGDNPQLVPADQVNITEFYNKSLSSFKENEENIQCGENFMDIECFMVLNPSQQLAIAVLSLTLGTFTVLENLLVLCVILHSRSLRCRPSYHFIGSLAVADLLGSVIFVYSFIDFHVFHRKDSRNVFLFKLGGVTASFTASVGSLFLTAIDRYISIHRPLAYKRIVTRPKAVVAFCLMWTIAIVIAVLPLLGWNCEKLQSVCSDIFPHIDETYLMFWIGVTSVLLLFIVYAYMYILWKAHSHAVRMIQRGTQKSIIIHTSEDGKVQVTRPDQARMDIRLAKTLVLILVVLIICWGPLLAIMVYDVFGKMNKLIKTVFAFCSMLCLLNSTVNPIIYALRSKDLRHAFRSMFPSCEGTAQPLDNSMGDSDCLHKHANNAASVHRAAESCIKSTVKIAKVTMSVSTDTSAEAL
# Experiment: Displacement of [3H]-CP55,940 from human CB1 receptor transfected in CHOK1 cells
# Assay type: cell-based, CHO-K1
# Settings: not given
row,SMILES,Ki
1,COc1c(C)c(C)c2oc(=O)c(Cc3ccc(F)cc3)cc2c1C,10 µM
2,COc1ccccc1Cc1cc2c(C)ccc(C)c2oc1=O,> 10 µM
3,Cc1c(O)c(C)c2cc(Cc3ccccc3)c(=O)oc2c1C,> 10 µM
4,Cc1ccccc1Cc1cc2c(C)c(O)c(C)c(C)c2oc1=O,≥ 10 µM

# Target: Cannabinoid receptor 2 (Homo sapiens, UniProt P34972)
# Sequence (P34972 whole entry): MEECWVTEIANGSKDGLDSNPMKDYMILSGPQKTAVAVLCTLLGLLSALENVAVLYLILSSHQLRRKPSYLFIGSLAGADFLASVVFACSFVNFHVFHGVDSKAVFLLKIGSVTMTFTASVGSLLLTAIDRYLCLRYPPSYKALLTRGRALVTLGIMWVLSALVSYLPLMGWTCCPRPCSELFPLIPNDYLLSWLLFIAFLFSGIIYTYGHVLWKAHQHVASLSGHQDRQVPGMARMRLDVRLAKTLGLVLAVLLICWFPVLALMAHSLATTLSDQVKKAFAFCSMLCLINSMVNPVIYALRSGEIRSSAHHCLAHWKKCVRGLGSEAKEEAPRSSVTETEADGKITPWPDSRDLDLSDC
# Experiment: Displacement of [3H]-CP55,940 from human CB2 receptor transfected in CHOK1 cells
# Assay type: cell-based, CHO-K1
# Settings: not given
# Summary of the method: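 CHO cells stably expressing human CB2 supplied the membranes, 1 µg protein per vial. Compounds were screened at 10 µM, and full competition curves were run where inhibition was about 50% or more. Three independent experiments in duplicate.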
row,SMILES,Ki
1,COc1c(C)c(C)c2oc(=O)c(Cc3ccc(F)cc3)cc2c1C,1480 nM
2,COc1ccccc1Cc1cc2c(C)ccc(C)c2oc1=O,6830 nM
3,Cc1c(O)c(C)c2cc(Cc3ccccc3)c(=O)oc2c1C,3420 nM
4,Cc1ccccc1Cc1cc2c(C)c(O)c(C)c(C)c2oc1=O,1560 nM

# Target: T3, Cannabinoid receptor 1
# Experiment: Displacement of [3H]-CP55,940 from human CB1 receptor transfected in CHOK1 cells at 10 uM
# Assay type: cell-based
# Settings: CHO-K1
# Summary of the method: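 Human CB1 from membrane preparations of stably transfected CHO cells, 25 µg protein per vial. Competition with [3H]CP55,940 at 0.1 nM final, with test compound at 10 µM, read as % inhibition of radioligand binding. Final DMSO 2.5%. Three independent experiments in duplicate.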
row,SMILES,Activity
1,COc1c(C)c(C)c2oc(=O)c(Cc3ccc(F)cc3)cc2c1C,49%
2,COc1ccccc1Cc1cc2c(C)ccc(C)c2oc1=O,16%
3,COc1cccc(Cc2cc3c(OC)cc(Br)cc3oc2=O)c1,38%
4,Cc1c(O)c(C)c2cc(Cc3ccccc3)c(=O)oc2c1C,21%
5,Cc1ccccc1Cc1cc2c(C)c(O)c(C)c(C)c2oc1=O,45%

# Target: T4, N-arachidonyl glycine receptor (Homo sapiens, UniProt Q14330)
# T4 sequence (Q14330 whole entry): T2 sequence (whole entry)
# Experiment: Antagonist activity at human GPR18 transfected in CHO cells assessed as delta9-THC-induced beta-arrestin recruitment incubated 60 mins prior to delta9-THC addition by beta-arrestin translocation assay
# Assay type: cell-based
# Settings: not given
# Summary of the method: as §2
row,SMILES,IC50
1,COc1c(C)c(C)c2oc(=O)c(Cc3ccc(F)cc3)cc2c1C,> 10 µM
2,CCCCCc1cc(O)c2cc(Cc3ccccc3C)c(=O)oc2c1,> 10 µM
3,COc1ccccc1Cc1cc2c(C)ccc(C)c2oc1=O,> 10 µM
4,COc1cccc(Cc2cc3c(OC)cc(Br)cc3oc2=O)c1,> 10 µM
5,CCCCCCC(C)(C)c1cc(OC)c2cc(Cc3ccccc3OC)c(=O)oc2c1,> 10 µM
6,CCCCCc1cc(O)c2cc(Cc3ccccc3Cl)c(=O)oc2c1,> 10 µM
7,Cc1c(O)c(C)c2cc(Cc3ccccc3)c(=O)oc2c1C,> 10 µM
8,Cc1ccccc1Cc1cc2c(C)c(O)c(C)c(C)c2oc1=O,> 10 µM
9,CCCCCCC(C)(C)c1ccc([C@@H]2C[C@H](O)CC[C@H]2CCCO)c(O)c1 [CP-55940],5.99 µM

# Source: ChEMBL document CHEMBL2384924, “Antagonists for the orphan G-protein-coupled receptor GPR55 based on a coumarin scaffold” (J Med Chem, 2013)
